Results from ChEMBL document CHEMBL1759852, “A comparative study of proapoptotic potential of cyano analogues of boswellic acid and 11-keto-boswellic acid” (Eur J Med Chem, 2011).
Activity calls are given as the source filed them. No cut-off for these calls is given here.

Tests used:
HL-60 [1] = assay: Cytotoxicity against human HL60 cells after 48 hrs by MTT assay; format: functional, cell-based; conditions: HL-60, 48 h
How it was run: (§1)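 HL-60 (2 × 10^4/200 μl) or HeLa (1 × 10^4/200 μl) in RPMI-1640/MEM, 10% FCS, 37 °C, 5% CO2; treated 0.1–50 μM for 48 h, DMSO vehicle <0.2%. MTT added final 3 h; formazan dissolved in DMSO, OD 570 nm (reference 620 nm). IC50 as 50% viability versus untreated control; three experiments, CV <10%.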

HeLa = assay: Cytotoxicity against human HeLa cells after 48 hrs by MTT assay; format: functional, cell-based; how it was run: as §1
HL-60 [2] = assay: Induction of apoptosis in human HL60 cells assessed as late apoptotic cells at 4 uM after 6 hrs using Annexin-V-FITC/propidium iodide staining by flow cytometry (reference value: 1%); format: functional
How it was run: (§2)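 HL-60 cells (1 × 10^6/ml) treated 6 h at varied concentrations; camptothecin 4 μM 6 h positive control. AnnexinV-FITC and propidium iodide staining per kit; FL-1 versus FL-2 flow cytometry with quadrant statistics for apoptotic and necrotic populations; representative of three experiments.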

HL-60 [3] = assay: Induction of apoptosis in human HL60 cells assessed as induction of morphological changes after 9 hrs by scanning electron microscopy; format: functional, cell-based
How it was run: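 HL-60 seeded 2 × 10^5/ml in medium with 10% FCS, treated at 0.5 and 2 μM (DMSO stock; vehicle-only controls) for 9 h at 37 °C. Fixed 2.5% glutaraldehyde in 0.1 M phosphate pH 7.2 at 4 °C 1 h, post-fixed 1% OsO4 1 h, acetone-dehydrated, critical-point dried, gold-coated; surface ultrastructure by scanning electron microscopy.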

HL-60 [4] = assay: Cell cycle arrest in human HL60 cells assessed as accumulation at sub-G1 phase at 4 uM after 18 hrs by flow cytometry relative to control; format: functional
How it was run: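 HL-60 cells at 1 × 10^6/ml exposed 18 h; camptothecin 4 μM for 6 h as positive control. Cells pelleted 160 × g 5 min, PBS-washed, fixed in cold 70% alcohol overnight at −20 °C, RNase (400 μg/ml) digested, PI-stained; flow cytometry, hypo-diploid (<2n DNA) sub-G0/G1 fraction scored as apoptotic.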

HL-60 [5] = assay: Induction of apoptosis in human HL60 cells assessed as late apoptotic cells at 1 uM after 6 hrs using Annexin-V-FITC/propidium iodide staining by flow cytometry (reference value: 1%); format: functional; how it was run: as §2
HL-60 [6] = assay: Induction of apoptosis in human HL60 cells assessed as late apoptotic cells at 0.3 uM after 6 hrs using Annexin-V-FITC/propidium iodide staining by flow cytometry (reference value: 1%); format: functional; how it was run: as §2
HL-60 [7] = assay: Induction of apoptosis in human HL60 cells assessed as nuclear condensation and blebbing at 0.5 to 2 uM after 9 hrs Hoechst 33258 staining by fluorescence microscopy; format: functional, cell-based
How it was run: (§3)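 HL-60 cells (2 × 10^6/3 ml) treated 9 h, washed twice in PBS, fixed and stained with Hoechst 33258; nuclear morphology and apoptotic bodies examined by inverted fluorescence microscopy.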

HL-60 [8] = assay: Induction of apoptosis in human HL60 cells assessed as early apoptotic cells at 4 uM after 6 hrs using Annexin-V-FITC/propidium iodide staining by flow cytometry (reference value: 6%); format: functional; how it was run: as §2
HL-60 [9] = assay: Induction of apoptosis in human HL60 cells assessed as late apoptotic cells at 2 uM after 6 hrs using Annexin-V-FITC/propidium iodide staining by flow cytometry (reference value: 1%); format: functional; how it was run: as §2
HL-60 [10] = assay: Induction of apoptosis in human HL60 cells assessed as early apoptotic cells at 2 uM after 6 hrs using Annexin-V-FITC/propidium iodide staining by flow cytometry (reference value: 6%); format: functional; how it was run: as §2
HL-60 [11] = assay: Induction of apoptosis in human HL60 cells assessed as early apoptotic cells at 1 uM after 6 hrs using Annexin-V-FITC/propidium iodide staining by flow cytometry (reference value: 6%); format: functional; how it was run: as §2
HL-60 [12] = assay: Induction of apoptosis in human HL60 cells assessed as DNA ladder formation at 1 uM after 9 hrs by agarose gel electrophoresis; format: functional, cell-based
How it was run: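 HL-60 cells (2 × 10^6) treated 9 h; untreated negative control, camptothecin 4 μM positive control. Cells washed in PBS with 10 mM EDTA, lysed, genomic DNA extracted, precipitated, washed in 80% alcohol, dissolved in TE; run on 1.6% agarose at 50 V, ethidium bromide stained for laddering.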

HL-60 [13] = assay: Induction of apoptosis in human HL60 cells assessed as increase in scattered apoptotic bodies formation at 0.5 uM after 9 hrs using Hoechst 33258 staining by fluorescence microscopy; format: functional, cell-based; how it was run: as §3
HL-60 [14] = assay: Induction of apoptosis in human HL60 cells assessed as early apoptotic cells at 0.3 uM after 6 hrs using Annexin-V-FITC/propidium iodide staining by flow cytometry (reference value: 6%); format: functional; how it was run: as §2

## CCCCOC(=O)[C@]1(C)[C@@H]2CC[C@]3(C)[C@H](C(=O)C=C4[C@@H]5[C@@H](C)[C@H](C)CC[C@]5(C)CC[C@]43C)[C@@]2(C)CC[C@H]1OC(C)=O
HL-60 [1]
  IC50: 30 µM
HeLa
  IC50: 40 µM

## CC(=O)O[C@@H]1CC[C@@]2(C)[C@@H](CC[C@]3(C)[C@@H]2CC=C2[C@@H]4[C@@H](C)[C@H](C)CC[C@]4(C)CC[C@]23C)[C@@]1(C)C(=O)O
HL-60 [1]
  IC50: 10 µM
HeLa
  IC50: 22 µM

## C[C@H]1[C@H](C)CC[C@]2(C)CC[C@]3(C)C(=CC(=O)[C@@H]4[C@@]5(C)CC[C@@H](O)[C@](C)(C(=O)O)[C@@H]5CC[C@]43C)[C@H]12 [11-KETO BOSWELLIC ACID]
HL-60 [1]
  IC50: 32 µM
HeLa
  IC50: 50 µM

## CCCCOC(=O)[C@@]1(C)[C@H](O)CC[C@@]2(C)[C@H]1CC[C@]1(C)[C@@H]2CC=C2[C@@H]3[C@@H](C)[C@H](C)CC[C@]3(C)CC[C@]21C
HL-60 [1]
  IC50: > 50 µM
HeLa
  IC50: > 50 µM

## C[C@H]1[C@H](C)CC[C@]2(C)CC[C@]3(C)C(=CC(=O)[C@@H]4[C@@]5(C)CC(C(N)=O)[C@H](O)[C@](C)(N=C=O)[C@@H]5CC[C@]43C)[C@H]12 (stereo partly drawn)
HL-60 [1]
  IC50: 24 µM
HeLa
  IC50: 45 µM

## C[C@H]1[C@H](C)CC[C@]2(C)CC[C@]3(C)C(=CC[C@@H]4[C@@]5(C)CC(C(N)=O)[C@H](O)[C@](C)(N=C=O)[C@@H]5CC[C@]43C)[C@H]12 (stereo partly drawn)
HL-60 [1]
  IC50: > 50 µM
HeLa
  IC50: > 50 µM

## CCCCOC(=O)[C@@]1(C)c2oncc2C[C@@]2(C)[C@H]1CC[C@]1(C)[C@@H]2C(=O)C=C2[C@@H]3[C@@H](C)[C@H](C)CC[C@]3(C)CC[C@]21C
HL-60 [1]
  IC50: 33 µM
HeLa
  IC50: > 50 µM

## CCCCOC(=O)[C@@]1(C)C(=O)CC[C@]2(C)[C@H]3CC=C4[C@@H]5[C@@H](C)[C@H](C)CC[C@]5(C)CC[C@@]4(C)[C@]3(C)CC[C@@H]12
HL-60 [1]
  IC50: > 50 µM
HeLa
  IC50: > 50 µM

## C[C@H]1[C@H](C)CC[C@]2(C)CC[C@]3(C)C(=CC[C@@H]4[C@@]5(C)CC(C(N)=O)[C@H](O)[C@](C)(N)[C@@H]5CC[C@]43C)[C@H]12 (stereo partly drawn)
HL-60 [1]
  IC50: 37 µM
HeLa
  IC50: > 50 µM

## CC(=O)O[C@@H]1CC[C@@]2(C)[C@@H](CC[C@]3(C)[C@@H]2C(=O)C=C2[C@@H]4[C@@H](C)[C@H](C)CC[C@]4(C)CC[C@]23C)[C@@]1(C)C(=O)O [AKBA]
HL-60 [1]
  IC50: 11 µM
HeLa
  IC50: 31 µM

## CCCCOC(=O)[C@@]1(C)C(=O)CC[C@]2(C)[C@H]3C(=O)C=C4[C@@H]5[C@@H](C)[C@H](C)CC[C@]5(C)CC[C@@]4(C)[C@]3(C)CC[C@@H]12
HL-60 [1]
  IC50: > 50 µM
HeLa
  IC50: > 50 µM

## CCCCOC(=O)[C@@]1(C)[C@H](O)CC[C@@]2(C)[C@H]1CC[C@]1(C)[C@@H]2C(=O)C=C2[C@@H]3[C@@H](C)[C@H](C)CC[C@]3(C)CC[C@]21C
HL-60 [1]
  IC50: 34 µM
HeLa
  IC50: 50 µM

## CCCCOC(=O)[C@@]1(C)C(=O)C(C#N)C[C@]2(C)[C@H]3CC=C4[C@@H]5[C@@H](C)[C@H](C)CC[C@]5(C)CC[C@@]4(C)[C@]3(C)CC[C@@H]12 (stereo partly drawn)
HL-60 [1]
  IC50: 14 µM
HeLa
  IC50: 35 µM

## CCCCOC(=O)[C@@]1(C)C(=O)C(C#N)C[C@]2(C)[C@H]3C(=O)C=C4[C@@H]5[C@@H](C)[C@H](C)CC[C@]5(C)CC[C@@]4(C)[C@]3(C)CC[C@@H]12 (stereo partly drawn)
HL-60 [1]
  IC50: 11 µM
HeLa
  IC50: 17 µM

## CCCCOC(=O)[C@]1(C)[C@@H]2CC[C@]3(C)[C@H](CC=C4[C@@H]5[C@@H](C)[C@H](C)CC[C@]5(C)CC[C@]43C)[C@@]2(C)CC[C@H]1OC(C)=O
HL-60 [1]
  IC50: 28 µM
HeLa
  IC50: > 50 µM

## CCCCOC(=O)[C@]1(C)[C@@H]2CC[C@]3(C)[C@H](C(=O)C=C4[C@@H]5[C@@H](C)[C@H](C)CC[C@]5(C)CC[C@]43C)[C@@]2(C)CC(C#N)[C@@H]1O (stereo partly drawn)
HL-60 [1]
  IC50: 14 µM
HeLa
  IC50: 30 µM

## C[C@H]1[C@H](C)CC[C@]2(C)CC[C@]3(C)C(=CC(=O)[C@@H]4[C@@]5(C)CC(C(N)=O)[C@H](O)[C@](C)(N)[C@@H]5CC[C@]43C)[C@H]12 (stereo partly drawn)
HL-60 [1]
  IC50: > 50 µM
HeLa
  IC50: > 50 µM

## C[C@H]1[C@H](C)CC[C@]2(C)CC[C@]3(C)C(=CC(=O)[C@@H]4[C@@]5(C)CC(C(N)=O)[C@H](O)[C@](C)(C(=O)O)[C@@H]5CC[C@]43C)[C@H]12 (stereo partly drawn)
HL-60 [1]
  IC50: > 50 µM
HeLa
  IC50: > 50 µM

## CCCCOC(=O)[C@@]1(C)C(=O)/C(=C\O)C[C@]2(C)[C@H]3C(=O)C=C4[C@@H]5[C@@H](C)[C@H](C)CC[C@]5(C)CC[C@@]4(C)[C@]3(C)CC[C@@H]12
HL-60 [1]
  IC50: 5 µM
HeLa
  IC50: > 50 µM

## C[C@H]1[C@H](C)CC[C@]2(C)CC[C@]3(C)C(=CC[C@@H]4[C@@]5(C)CC(C(N)=O)[C@H](O)[C@](C)(C(=O)O)[C@@H]5CC[C@]43C)[C@H]12 (stereo partly drawn)
HL-60 [1]
  IC50: > 50 µM
HeLa
  IC50: > 50 µM

## CCCCOC(=O)[C@]1(C)[C@@H]2CC[C@]3(C)[C@H](CC=C4[C@@H]5[C@@H](C)[C@H](C)CC[C@]5(C)CC[C@]43C)[C@@]2(C)CC(C#N)[C@@H]1O (stereo partly drawn)
HL-60 [1]
  IC50: > 50 µM
HeLa
  IC50: > 50 µM

## CCCCOC(=O)[C@@]1(C)C(=O)/C(=C\O)C[C@]2(C)[C@H]3CC=C4[C@@H]5[C@@H](C)[C@H](C)CC[C@]5(C)CC[C@@]4(C)[C@]3(C)CC[C@@H]12
HL-60 [1]
  IC50: 33 µM
HeLa
  IC50: 44 µM

## CCCCOC(=O)[C@@]1(C)C(=O)C(C#N)=C[C@]2(C)[C@H]3C(=O)C=C4[C@@H]5[C@@H](C)[C@H](C)CC[C@]5(C)CC[C@@]4(C)[C@]3(C)CC[C@@H]12
HL-60 [2]
  Activity: 1%
HL-60 [3]
  Activity: Dose-dependent effect
HL-60 [1]
  IC50: 0.67 µM
HL-60 [4]
  Activity: 96%
HL-60 [5]
  Activity: 2%
HL-60 [6]
  Activity: 3%
HL-60 [7]
  Activity: Active
HL-60 [8]
  Activity: 26%
HL-60 [9]
  Activity: 1%
HL-60 [10]
  Activity: 24%
HeLa
  IC50: 3 µM
HL-60 [11]
  Activity: 20%
HL-60 [12]
  Activity: Active
HL-60 [13]
  Activity: Active
HL-60 [14]
  Activity: 15%

## CCCCOC(=O)[C@@]1(C)c2oncc2C[C@@]2(C)[C@H]1CC[C@]1(C)[C@@H]2CC=C2[C@@H]3[C@@H](C)[C@H](C)CC[C@]3(C)CC[C@]21C
HL-60 [1]
  IC50: 50 µM
HeLa
  IC50: 50 µM

## C[C@H]1[C@H](C)CC[C@]2(C)CC[C@]3(C)C(=CC[C@@H]4[C@@]5(C)CC[C@@H](O)[C@](C)(C(=O)O)[C@@H]5CC[C@]43C)[C@H]12 [BOSWELLIC ACID]
HL-60 [1]
  IC50: 24 µM
HeLa
  IC50: 35 µM
